# Experimental data taken from ChEMBL document CHEMBL6134769, “Discovery of N-substituted-2-oxoindolin benzoylhydrazines as c-MET/SMO modulators in EGFRi-resistant non-small cell lung cancer” (RSC Med Chem, 2025).
# The source made the active and inactive calls. The rule behind the calls is not given here.
# How the values were obtained:
# [1] = target: T1, Tyrosine-protein kinase JAK3 (Homo sapiens) (UniProt P52333); assay: Inhibition of human N-terminal His-tagged JAK3 catalytic domain (795 to 1124 (end)residues) expressed in baculovirus expression system at 20 uM measured after 1 hr in presence of peptide substrate and ATP by off-chip mobility shift assay relative to control
# T1 sequence (whole entry): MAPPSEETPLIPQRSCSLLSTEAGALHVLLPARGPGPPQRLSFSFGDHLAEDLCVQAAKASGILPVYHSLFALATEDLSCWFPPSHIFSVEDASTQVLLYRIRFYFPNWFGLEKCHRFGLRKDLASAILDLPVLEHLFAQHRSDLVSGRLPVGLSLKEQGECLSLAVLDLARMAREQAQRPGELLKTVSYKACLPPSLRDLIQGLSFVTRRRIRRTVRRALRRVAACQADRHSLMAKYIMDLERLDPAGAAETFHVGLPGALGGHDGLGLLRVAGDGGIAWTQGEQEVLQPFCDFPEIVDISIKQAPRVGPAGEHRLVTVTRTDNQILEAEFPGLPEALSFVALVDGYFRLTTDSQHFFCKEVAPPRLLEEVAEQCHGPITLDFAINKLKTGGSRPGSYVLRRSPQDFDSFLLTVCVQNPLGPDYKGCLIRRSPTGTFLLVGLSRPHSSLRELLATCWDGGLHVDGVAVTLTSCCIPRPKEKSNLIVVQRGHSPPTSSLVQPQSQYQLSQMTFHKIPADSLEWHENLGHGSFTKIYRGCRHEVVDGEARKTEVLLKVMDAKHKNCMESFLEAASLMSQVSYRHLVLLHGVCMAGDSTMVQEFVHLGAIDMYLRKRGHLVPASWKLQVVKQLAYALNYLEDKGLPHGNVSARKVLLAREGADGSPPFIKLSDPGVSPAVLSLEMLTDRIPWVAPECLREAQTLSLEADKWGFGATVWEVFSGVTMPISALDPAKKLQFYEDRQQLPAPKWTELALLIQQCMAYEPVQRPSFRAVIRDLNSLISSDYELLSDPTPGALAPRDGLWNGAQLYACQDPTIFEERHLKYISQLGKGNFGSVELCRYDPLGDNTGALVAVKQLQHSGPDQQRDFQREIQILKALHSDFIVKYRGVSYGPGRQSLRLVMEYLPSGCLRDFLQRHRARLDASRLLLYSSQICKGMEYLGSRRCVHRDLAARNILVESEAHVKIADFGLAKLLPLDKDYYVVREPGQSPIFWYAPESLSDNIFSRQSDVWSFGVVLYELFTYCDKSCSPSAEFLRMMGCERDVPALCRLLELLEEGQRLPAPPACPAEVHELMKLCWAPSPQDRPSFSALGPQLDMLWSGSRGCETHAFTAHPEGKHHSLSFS
# Outline: (§1)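 Off-chip mobility shift assay. Product and substrate peptides were separated; activity was taken as P/(P+S). Complete reaction was set as 0% inhibition and enzyme-free background as 100%. Run in triplicate, mean ± SD.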
# [2] = target: Tyrosine-protein kinase Lck (Homo sapiens) (UniProt P06239); assay: Inhibition of human full-length N-terminal GST-fused LCK (1 to 509 (end)residues) expressed in baculovirus expression system at 20 uM measured after 1 hr in presence of peptide substrate and ATP by off-chip mobility shift assay relative to control; outline: as §1
# Chain of Tyrosine-protein kinase Lck (Homo sapiens) (P06239 2-509 limits assumed): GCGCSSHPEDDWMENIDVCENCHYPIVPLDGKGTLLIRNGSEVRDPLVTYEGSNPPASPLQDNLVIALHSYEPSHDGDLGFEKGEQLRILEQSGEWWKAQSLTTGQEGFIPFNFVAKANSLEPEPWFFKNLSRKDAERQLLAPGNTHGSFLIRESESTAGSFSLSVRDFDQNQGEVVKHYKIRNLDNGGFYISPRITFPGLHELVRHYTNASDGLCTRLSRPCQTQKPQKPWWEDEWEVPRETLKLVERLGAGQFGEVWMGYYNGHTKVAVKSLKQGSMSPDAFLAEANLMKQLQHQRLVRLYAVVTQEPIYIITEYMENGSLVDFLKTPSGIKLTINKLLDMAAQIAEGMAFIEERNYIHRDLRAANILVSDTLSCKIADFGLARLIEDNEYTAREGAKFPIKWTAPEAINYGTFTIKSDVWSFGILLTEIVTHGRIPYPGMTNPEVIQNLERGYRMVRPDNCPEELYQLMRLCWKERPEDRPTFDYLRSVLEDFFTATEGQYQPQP
# [3] = target: T2, Tyrosine-protein kinase receptor TYRO3 (Homo sapiens) (UniProt Q06418); assay: Inhibition of human N-terminal GST-fused TYRO3 cytoplasmic domain (453 to 890 (end)residues) expressed in baculovirus expression system at 20 uM measured after 1 hr in presence of peptide substrate and ATP by off-chip mobility shift assay relative to control; outline: as §1
# T2 sequence (whole entry): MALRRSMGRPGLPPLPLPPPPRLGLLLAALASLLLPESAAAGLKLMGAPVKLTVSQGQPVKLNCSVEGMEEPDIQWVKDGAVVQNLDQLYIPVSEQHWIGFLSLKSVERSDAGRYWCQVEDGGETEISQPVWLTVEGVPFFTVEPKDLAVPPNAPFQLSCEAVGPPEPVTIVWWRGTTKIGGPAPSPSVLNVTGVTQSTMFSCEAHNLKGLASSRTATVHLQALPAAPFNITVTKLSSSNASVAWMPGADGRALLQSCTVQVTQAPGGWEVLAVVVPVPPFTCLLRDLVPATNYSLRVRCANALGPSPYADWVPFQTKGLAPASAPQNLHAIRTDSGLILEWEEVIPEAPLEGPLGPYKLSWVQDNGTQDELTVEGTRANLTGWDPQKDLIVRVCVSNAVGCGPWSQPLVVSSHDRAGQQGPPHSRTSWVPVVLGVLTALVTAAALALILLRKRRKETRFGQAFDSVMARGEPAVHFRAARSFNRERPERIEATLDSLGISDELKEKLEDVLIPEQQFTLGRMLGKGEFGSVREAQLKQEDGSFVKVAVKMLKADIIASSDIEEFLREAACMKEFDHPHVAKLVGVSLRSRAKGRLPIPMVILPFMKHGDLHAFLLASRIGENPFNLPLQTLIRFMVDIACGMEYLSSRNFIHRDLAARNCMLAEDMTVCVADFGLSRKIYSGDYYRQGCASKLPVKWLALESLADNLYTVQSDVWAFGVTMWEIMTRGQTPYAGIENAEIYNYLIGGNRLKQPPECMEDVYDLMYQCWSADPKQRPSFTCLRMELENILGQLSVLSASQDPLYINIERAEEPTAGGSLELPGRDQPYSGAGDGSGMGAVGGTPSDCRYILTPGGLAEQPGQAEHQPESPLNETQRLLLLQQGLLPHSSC
# [4] = target: High affinity nerve growth factor receptor (Homo sapiens) (UniProt P04629); assay: Inhibition of human N-terminal GST-fused TRKA cytoplasmic domain (436 to 790 (end)residues) expressed in baculovirus expression system at 20 uM measured after 1 hr in presence of peptide substrate and ATP by off-chip mobility shift assay relative to control; outline: as §1
# Chain of High affinity nerve growth factor receptor (Homo sapiens) (P04629 33-796 limits assumed): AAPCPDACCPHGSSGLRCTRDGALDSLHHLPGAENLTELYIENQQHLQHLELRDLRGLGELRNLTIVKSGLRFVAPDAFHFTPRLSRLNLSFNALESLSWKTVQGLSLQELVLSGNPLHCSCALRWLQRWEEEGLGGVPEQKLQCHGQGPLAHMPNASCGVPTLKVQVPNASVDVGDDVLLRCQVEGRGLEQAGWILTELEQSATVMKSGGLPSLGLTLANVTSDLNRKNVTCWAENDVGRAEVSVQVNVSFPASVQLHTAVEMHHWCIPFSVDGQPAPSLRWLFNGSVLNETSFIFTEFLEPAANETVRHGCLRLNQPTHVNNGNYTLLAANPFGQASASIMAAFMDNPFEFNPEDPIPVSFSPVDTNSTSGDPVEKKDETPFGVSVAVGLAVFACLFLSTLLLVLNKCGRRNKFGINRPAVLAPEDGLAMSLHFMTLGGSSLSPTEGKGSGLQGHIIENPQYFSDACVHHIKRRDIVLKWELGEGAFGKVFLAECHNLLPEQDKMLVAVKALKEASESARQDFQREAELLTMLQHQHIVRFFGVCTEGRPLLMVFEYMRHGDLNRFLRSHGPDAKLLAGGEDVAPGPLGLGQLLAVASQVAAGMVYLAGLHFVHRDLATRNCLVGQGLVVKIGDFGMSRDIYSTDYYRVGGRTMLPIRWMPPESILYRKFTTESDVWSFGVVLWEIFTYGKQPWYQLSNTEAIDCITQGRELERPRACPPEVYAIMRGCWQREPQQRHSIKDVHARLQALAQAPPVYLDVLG
# [5] = target: Angiopoietin-1 receptor (Homo sapiens) (UniProt Q02763); assay: Inhibition of human N-terminal GST-fused TIE2 cytoplasmic domain (771 to 1124 (end)residues) expressed in baculovirus expression system at 20 uM measured after 1 hr in presence of peptide substrate and ATP by off-chip mobility shift assay relative to control; outline: as §1
# Chain of Angiopoietin-1 receptor (Homo sapiens) (Q02763 whole entry, the tested form may be a part): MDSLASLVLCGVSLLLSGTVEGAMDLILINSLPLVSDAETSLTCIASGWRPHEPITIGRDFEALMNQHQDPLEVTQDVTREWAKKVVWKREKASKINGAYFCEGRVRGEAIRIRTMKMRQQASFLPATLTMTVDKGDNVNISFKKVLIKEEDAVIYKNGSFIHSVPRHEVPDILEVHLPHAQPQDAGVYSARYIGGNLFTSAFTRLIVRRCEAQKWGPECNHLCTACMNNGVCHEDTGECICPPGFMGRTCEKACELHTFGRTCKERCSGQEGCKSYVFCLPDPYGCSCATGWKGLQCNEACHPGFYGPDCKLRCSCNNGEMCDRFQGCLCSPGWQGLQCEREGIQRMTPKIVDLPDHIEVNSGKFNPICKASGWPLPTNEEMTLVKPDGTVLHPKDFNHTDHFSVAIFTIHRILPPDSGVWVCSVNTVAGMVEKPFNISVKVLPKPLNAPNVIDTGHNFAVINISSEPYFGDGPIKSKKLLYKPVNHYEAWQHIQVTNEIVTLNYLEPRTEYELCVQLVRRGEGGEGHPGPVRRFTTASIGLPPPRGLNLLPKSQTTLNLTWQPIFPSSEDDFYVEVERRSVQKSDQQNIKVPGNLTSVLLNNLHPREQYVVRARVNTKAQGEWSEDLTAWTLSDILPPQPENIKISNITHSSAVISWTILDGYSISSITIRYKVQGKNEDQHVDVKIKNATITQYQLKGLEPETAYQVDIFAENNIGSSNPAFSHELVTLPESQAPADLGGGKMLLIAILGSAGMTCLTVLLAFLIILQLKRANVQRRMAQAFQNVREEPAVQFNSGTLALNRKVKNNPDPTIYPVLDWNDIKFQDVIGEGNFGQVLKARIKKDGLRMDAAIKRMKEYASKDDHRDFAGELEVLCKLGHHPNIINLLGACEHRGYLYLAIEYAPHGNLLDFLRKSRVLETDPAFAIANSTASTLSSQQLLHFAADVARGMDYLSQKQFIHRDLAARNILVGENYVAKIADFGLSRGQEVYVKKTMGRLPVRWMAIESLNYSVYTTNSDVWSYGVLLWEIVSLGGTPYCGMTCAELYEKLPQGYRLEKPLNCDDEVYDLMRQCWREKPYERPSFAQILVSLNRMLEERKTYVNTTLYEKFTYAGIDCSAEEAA
# [6] = target: Tyrosine-protein kinase CSK (Homo sapiens) (UniProt P41240); assay: Inhibition of human full-length N-terminal GST-fused CSK (1 to 450 (end)residues) expressed in baculovirus expression system at 20 uM measured after 1 hr in presence of peptide substrate and ATP by off-chip mobility shift assay relative to control; outline: as §1
# Chain of Tyrosine-protein kinase CSK (Homo sapiens) (P41240 2-450 limits assumed): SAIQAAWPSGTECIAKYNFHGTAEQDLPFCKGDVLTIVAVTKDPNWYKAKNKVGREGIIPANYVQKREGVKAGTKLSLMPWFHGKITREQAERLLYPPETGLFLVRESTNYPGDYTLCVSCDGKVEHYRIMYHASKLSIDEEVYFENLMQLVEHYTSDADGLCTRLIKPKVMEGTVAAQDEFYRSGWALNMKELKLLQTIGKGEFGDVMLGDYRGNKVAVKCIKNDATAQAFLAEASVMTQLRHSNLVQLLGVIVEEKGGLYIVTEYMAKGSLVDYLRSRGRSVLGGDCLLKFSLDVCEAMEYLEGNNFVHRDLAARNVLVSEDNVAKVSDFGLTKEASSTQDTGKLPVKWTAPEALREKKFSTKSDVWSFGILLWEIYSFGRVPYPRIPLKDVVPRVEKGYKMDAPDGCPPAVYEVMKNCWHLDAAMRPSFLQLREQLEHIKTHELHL
# [7] = target: Protein smoothened (Homo sapiens, UniProt Q99835); assay: Inhibition of SMO in human PC9-OR cells assessed as reduction in GLI1 expression at antiproliferative IC50 measured after 72 hrs by Western blot analysis; assay type: functional, cell-based
# Chain of Protein smoothened (Q99835 whole entry, the tested form may be a part): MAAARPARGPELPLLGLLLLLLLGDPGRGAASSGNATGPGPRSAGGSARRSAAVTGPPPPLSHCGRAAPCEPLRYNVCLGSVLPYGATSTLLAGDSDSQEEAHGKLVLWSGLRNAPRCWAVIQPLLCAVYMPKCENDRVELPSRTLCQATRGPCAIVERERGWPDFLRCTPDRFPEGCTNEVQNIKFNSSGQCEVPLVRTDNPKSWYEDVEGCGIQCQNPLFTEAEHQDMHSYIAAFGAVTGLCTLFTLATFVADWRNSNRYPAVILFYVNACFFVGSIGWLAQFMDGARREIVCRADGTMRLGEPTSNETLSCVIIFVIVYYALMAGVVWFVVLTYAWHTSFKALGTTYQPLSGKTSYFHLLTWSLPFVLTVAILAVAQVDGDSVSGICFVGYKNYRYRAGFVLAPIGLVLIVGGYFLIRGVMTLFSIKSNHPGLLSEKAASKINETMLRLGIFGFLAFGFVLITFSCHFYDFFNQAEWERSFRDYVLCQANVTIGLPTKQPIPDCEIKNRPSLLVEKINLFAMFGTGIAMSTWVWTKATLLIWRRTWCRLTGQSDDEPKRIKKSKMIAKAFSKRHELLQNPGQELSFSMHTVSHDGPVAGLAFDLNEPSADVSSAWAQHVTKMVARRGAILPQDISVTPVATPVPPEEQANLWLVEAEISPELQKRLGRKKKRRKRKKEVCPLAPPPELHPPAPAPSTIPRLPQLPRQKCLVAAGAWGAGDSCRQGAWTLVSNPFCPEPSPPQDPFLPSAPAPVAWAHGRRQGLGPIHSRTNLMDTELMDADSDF
# [8] = target: Insulin-like growth factor 1 receptor (Homo sapiens) (UniProt P08069); assay: Inhibition of human N-terminal GST-fused IGF1R cytoplasmic domain (959 to 1367 (end)residues) expressed in baculovirus expression system at 20 uM measured after 1 hr in presence of peptide substrate and ATP by off-chip mobility shift assay relative to control; outline: as §1
# Chain of Insulin-like growth factor 1 receptor (Homo sapiens) (P08069 31-736 limits assumed): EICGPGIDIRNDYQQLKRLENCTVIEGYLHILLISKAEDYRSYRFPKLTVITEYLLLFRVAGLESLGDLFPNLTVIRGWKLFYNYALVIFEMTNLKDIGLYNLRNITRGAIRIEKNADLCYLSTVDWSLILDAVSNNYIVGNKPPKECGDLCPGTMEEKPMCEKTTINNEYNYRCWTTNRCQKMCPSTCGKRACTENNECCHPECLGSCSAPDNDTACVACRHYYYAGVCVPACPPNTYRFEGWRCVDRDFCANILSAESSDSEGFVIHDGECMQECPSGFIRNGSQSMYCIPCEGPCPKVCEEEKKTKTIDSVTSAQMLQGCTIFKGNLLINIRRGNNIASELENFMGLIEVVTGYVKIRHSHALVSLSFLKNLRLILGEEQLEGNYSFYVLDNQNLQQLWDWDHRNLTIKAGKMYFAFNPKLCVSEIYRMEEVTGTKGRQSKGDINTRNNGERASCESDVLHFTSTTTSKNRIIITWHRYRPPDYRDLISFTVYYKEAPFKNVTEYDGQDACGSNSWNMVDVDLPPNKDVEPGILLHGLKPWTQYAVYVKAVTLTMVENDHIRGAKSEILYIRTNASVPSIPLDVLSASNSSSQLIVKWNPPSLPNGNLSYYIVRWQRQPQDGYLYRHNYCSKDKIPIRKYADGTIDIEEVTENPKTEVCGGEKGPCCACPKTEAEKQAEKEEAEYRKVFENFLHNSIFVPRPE
# Chain of Insulin-like growth factor 1 receptor (Homo sapiens) (P08069 741-1367 limits assumed): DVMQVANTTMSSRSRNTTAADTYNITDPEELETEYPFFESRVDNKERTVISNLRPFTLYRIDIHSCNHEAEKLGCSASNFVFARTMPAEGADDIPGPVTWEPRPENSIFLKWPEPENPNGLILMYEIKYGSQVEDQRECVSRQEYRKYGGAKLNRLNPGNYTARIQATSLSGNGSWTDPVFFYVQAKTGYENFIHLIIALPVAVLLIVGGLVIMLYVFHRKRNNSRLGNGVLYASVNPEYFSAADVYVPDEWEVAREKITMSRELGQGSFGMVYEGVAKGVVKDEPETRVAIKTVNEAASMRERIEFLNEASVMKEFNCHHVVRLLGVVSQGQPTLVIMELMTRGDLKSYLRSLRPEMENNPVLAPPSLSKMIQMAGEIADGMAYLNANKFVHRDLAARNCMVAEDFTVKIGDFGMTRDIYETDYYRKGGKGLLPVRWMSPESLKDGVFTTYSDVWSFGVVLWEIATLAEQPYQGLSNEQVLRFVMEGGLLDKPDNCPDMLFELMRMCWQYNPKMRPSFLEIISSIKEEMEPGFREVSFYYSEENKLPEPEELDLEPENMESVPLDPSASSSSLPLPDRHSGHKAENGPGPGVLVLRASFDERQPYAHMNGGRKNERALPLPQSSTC
Compound,inhibition [1] [%],inhibition [2] [%],inhibition [3] [%],inhibition [4] [%],inhibition [5] [%],inhibition [6] [%],inhibition [7],inhibition [8] [%]
Cc1ccc(NC(=O)CN2C(=O)/C(=N\NC(=O)c3cc(Br)ccc3O)c3ccc(Cl)cc32)cc1,76.6,71.5,51.3,66.9,76.7,82.1,Active,55.3
O=C(CN1C(=O)/C(=N\NC(=O)c2cc(Br)ccc2O)c2c(Br)cccc21)Nc1ccc([N+](=O)[O-])cc1,78.9,66.8,46.4,65.9,89.5,82.9,Active,66
Cc1ccc(NC(=O)CN2C(=O)/C(=N\NC(=O)c3cc(Br)ccc3O)c3ccccc32)cc1,83.8,84.8,48.5,80,93.1,93.5,Active,80.2
Cc1ccc(NC(=O)CN2C(=O)/C(=N\NC(=O)c3cc(Br)ccc3O)c3ccc(Br)cc32)cc1,72.4,69.3,39.3,64.3,76.7,86.1,Active,54
